Screening data: PubChem, Broad Institute
Hits are enriched below; roughly 1.5% of the tested compounds scored in any of these assays.
RAD52 inh: blocks human RAD52 DNA annealing. AID 651710. P43351. recombinant RAD52 DNA annealing, FRET fluorescence. inhibition, % at 18.7 µM. 360,000 tested, 0.46% active;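 active means every replicate showing at least 50% inhibition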
GSIS activator: GLuc luminescence reporter in INS-1E cells, primary screen for activators of glucose-dependent secretion of insulin; INS-1E GLuc reporter insulin secretion, 2-3 h; AID 743287; 370,000 tested, 0.61% active; activation, % at 16.6 µM;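 active means lowest replicate activation of at least 40%, so every replicate reaches that level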
ERAP1 HTS inh: inhibitors of human ERAP1 aminopeptidase. Q9NZ08. recombinant ERAP1, Leu-AMC fluorescence, 60 min. AID 652197. 340,000 tested, 0.15% active. inhibition, % at 10.7 µM;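 active means mean replicate inhibition of at least 30%, or all replicates individually reaching that 30% level; inactive means mean below 30% and not every replicate reaching it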
AF4-AF9 inh: blocks AF4 peptide binding to human AF9; P42568; 350,000 tested, 0.47% active; inhibition, % at 10 µM; AlphaScreen, biotin-AF4 peptide binding to FLAG-AF9;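 active means every replicate reaching a set inhibition limit, whatever the replicate mean, cut at about 25% in these data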
Target sequence (P42568 whole entry, looked up): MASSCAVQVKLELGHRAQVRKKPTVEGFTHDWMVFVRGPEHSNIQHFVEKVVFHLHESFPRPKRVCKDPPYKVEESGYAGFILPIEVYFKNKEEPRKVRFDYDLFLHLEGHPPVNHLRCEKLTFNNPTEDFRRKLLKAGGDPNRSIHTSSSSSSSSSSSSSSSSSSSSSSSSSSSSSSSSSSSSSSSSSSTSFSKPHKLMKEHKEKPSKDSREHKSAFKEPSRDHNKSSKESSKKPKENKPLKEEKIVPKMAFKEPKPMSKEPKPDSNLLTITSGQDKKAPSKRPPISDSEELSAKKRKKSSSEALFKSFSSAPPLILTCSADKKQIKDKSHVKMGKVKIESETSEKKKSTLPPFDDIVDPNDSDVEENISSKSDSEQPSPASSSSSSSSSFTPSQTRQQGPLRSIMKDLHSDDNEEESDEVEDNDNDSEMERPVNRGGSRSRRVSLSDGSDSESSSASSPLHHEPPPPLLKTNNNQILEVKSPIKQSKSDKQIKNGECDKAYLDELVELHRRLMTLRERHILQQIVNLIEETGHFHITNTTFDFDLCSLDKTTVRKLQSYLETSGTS
S100A4 MyoIIA: blocks human S100A4 binding to myosin IIA peptide; inhibition, % at 10.7 µM; 360,000 tested, 0.14% active; AID 652163; S100A4/TAMRA-MyoIIA peptide fluorescence polarization;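 active means mean inhibition of at least 70% across replicates, with every replicate also reaching that level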
Target sequence (P26447 whole entry, looked up): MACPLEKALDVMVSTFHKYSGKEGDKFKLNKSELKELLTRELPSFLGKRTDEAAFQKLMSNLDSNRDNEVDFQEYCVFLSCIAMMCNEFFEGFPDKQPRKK
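assay system = human S100A4 monomer with TAMRA-labelled myosin IIA peptide | also added = labelled myosin peptide probe, 5 nM | incubation = 5 min between mix addition and reading | control set = DMSO and TFP controls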
Hits are given with their value; ! = not confirmed by another sample.

What do the screens show for `O=C(O)c1cncc(Br)c1`?
RAD52 inh: inactive; GSIS activator: inactive; ERAP1 HTS inh: inactive; AF4-AF9 inh: inactive; S100A4 MyoIIA: inactive

Results for CCCC(C)(C)C(=O)N1CCC1(C)C(=O)NS(=O)(=O)c1ccc(Cl)cc1 (stereo not given) ?
RAD52 inh: inactive; GSIS activator: 42; ERAP1 HTS inh: inactive; AF4-AF9 inh: inactive; S100A4 MyoIIA: inactive

Results for CNC[C@H]1Oc2c(NC(=O)NC(C)C)cccc2C(=O)N(C)C[C@H]1C ?
GSIS activator: inactive

How did O=C(Cc1cccnc1)N1CC2(C1)[C@@H](c1ccccc1)[C@@H](CO)N2C(=O)C1CCCCC1 do in these assays?
RAD52 inh: inactive; GSIS activator: inactive; ERAP1 HTS inh: inactive; AF4-AF9 inh: inactive; S100A4 MyoIIA: inactive

What do the screens show for `CCCNC(=O)Nc1ccc2c(c1)OC[C@H](C)N(C(=O)C1CCCCC1)C[C@H](C)[C@@H](OC)CN(C)C2=O`?
RAD52 inh: inactive; GSIS activator: inactive; ERAP1 HTS inh: inactive; AF4-AF9 inh: inactive; S100A4 MyoIIA: inactive

Results for CCN(CC)c1ccc(NC(=S)Nc2ccc(F)cc2)cc1 ?
RAD52 inh: inactive; GSIS activator: inactive; ERAP1 HTS inh: inactive; AF4-AF9 inh: 26.8; S100A4 MyoIIA: inactive

What do the screens show for `COc1ccc([Si](C)(C)[C@@H]2[C@@H](CCO)O[C@]3(C(=O)N4c5c(cc(OC)cc53)C(C)=CC4(C)C)[C@H]2C)cc1`?
RAD52 inh: inactive; ERAP1 HTS inh: inactive; AF4-AF9 inh: inactive; S100A4 MyoIIA: inactive

Results for CCOc1ccccc1NC(=O)C(C)N1C(=O)c2ccccc2S1(=O)=O (stereo not given) ?
RAD52 inh: inactive; GSIS activator: inactive; ERAP1 HTS inh: inactive; AF4-AF9 inh: 29; S100A4 MyoIIA: inactive

What do the screens show for `CC(C)NC(=O)N(C)C[C@H]1OCCCC[C@H](C)Oc2ccc(NC(=O)c3ccccc3)cc2C(=O)N([C@H](C)CO)C[C@@H]1C`?
RAD52 inh: inactive; GSIS activator: inactive; ERAP1 HTS inh: inactive; AF4-AF9 inh: inactive; S100A4 MyoIIA: inactive

Results for Cc1ccc(/C=C/c2ccc3cccc(O)c3n2)s1 ?
RAD52 inh: inactive; GSIS activator: inactive; ERAP1 HTS inh: inactive; AF4-AF9 inh: 42; S100A4 MyoIIA: inactive

Results for COc1ccc(CNC(=O)c2cc(-c3ccc(OC)c(OC)c3)on2)cc1 ?
GSIS activator: 78

How did S=C(NCCCN1CCOCC1)N1CCN(c2nc(-c3ccc(Cl)cc3)cs2)CC1 do in these assays?
RAD52 inh: inactive; GSIS activator: inactive; ERAP1 HTS inh: inactive; AF4-AF9 inh: 33.1; S100A4 MyoIIA: inactive

What do the screens show for `CO[C@H]1CN(C)C(=O)c2ccc(NC(=O)c3ccc(Oc4ccccc4)cc3)cc2OC[C@H](C)NC[C@H]1C`?
RAD52 inh: 52; ERAP1 HTS inh: inactive; AF4-AF9 inh: inactive; S100A4 MyoIIA: inactive

Results for CCOC(=O)Cn1c2ccccc2c2nc3ccccc3nc21 ?
GSIS activator: inactive

Results for O=C(CSCc1nc2c(nnn2Cc2ccc(F)cc2)c(=O)[nH]1)Nc1c(Cl)cc(Cl)cc1Cl ?
RAD52 inh: inactive; ERAP1 HTS inh: inactive; AF4-AF9 inh: inactive; S100A4 MyoIIA: inactive

What do the screens show for `Cc1cc(C)c(NC(=O)CNC(=O)COC(=O)/C=C/c2cccs2)c(C)c1`?
RAD52 inh: inactive; GSIS activator: inactive; ERAP1 HTS inh: inactive; AF4-AF9 inh: inactive; S100A4 MyoIIA: 83.8

What do the screens show for `CC(/C=N/NC(=O)CCn1nnc2ccccc21)=C\c1ccccc1`?
RAD52 inh: inactive; GSIS activator: inactive; ERAP1 HTS inh: inactive; AF4-AF9 inh: inactive; S100A4 MyoIIA: inactive

Results for COc1ccccc1C(C)Nc1ccc(S(=O)(=O)N2CCN(C)CC2)cc1[N+](=O)[O-] (stereo not given) ?
RAD52 inh: inactive; GSIS activator: inactive; ERAP1 HTS inh: inactive; AF4-AF9 inh: 28.4; S100A4 MyoIIA: inactive

Results for COc1ccc(NC(=O)N2C[C@@H](O)COC[C@H]3O[C@H](CC(=O)N4CCN(C)CC4)CC[C@@H]32)cc1 ?
RAD52 inh: inactive; GSIS activator: inactive; ERAP1 HTS inh: inactive; AF4-AF9 inh: inactive; S100A4 MyoIIA: inactive

Results for C[C@@H]1CN([C@@H](C)CO)S(=O)(=O)c2ccc(C#Cc3ccc(F)cc3)cc2O[C@H]1CN(C)C ?
RAD52 inh: inactive; GSIS activator: inactive; ERAP1 HTS inh: inactive; AF4-AF9 inh: inactive; S100A4 MyoIIA: inactive

What do the screens show for `O=C(NCc1ccc(Cl)cc1)c1cc(=O)[nH]c2ccc(S(=O)(=O)N3CCOCC3)cc12`?
RAD52 inh: inactive; GSIS activator: 55; ERAP1 HTS inh: inactive; AF4-AF9 inh: inactive; S100A4 MyoIIA: inactive

What do the screens show for `C[C@@H]1CN(C)C(=O)Cc2cc(N)ccc2O[C@H]1CN(C)C`?
GSIS activator: inactive

How did COc1cc(C(=O)Nc2ccccc2C(=O)NCc2cccnc2)cc(OC)c1OC do in these assays?
RAD52 inh: inactive; GSIS activator: inactive; ERAP1 HTS inh: inactive; AF4-AF9 inh: inactive; S100A4 MyoIIA: inactive

How did CC(=O)Nc1ccc2c(c1)CC(=O)N(C)C[C@H](C)[C@@H](CN(C)C(=O)NC(C)C)O2 do in these assays?
GSIS activator: inactive

Results for CCN1CCN(CCCNC(=O)c2ccc3c(c2)N(Cc2ccccc2)CCS3)CC1 ?
RAD52 inh: inactive; GSIS activator: 43; ERAP1 HTS inh: inactive; AF4-AF9 inh: inactive; S100A4 MyoIIA: inactive

Results for CN1CCC(=O)N([C@H](CN=[N+]=[N-])Cc2ccccc2)CC1 ?
RAD52 inh: inactive; GSIS activator: inactive; ERAP1 HTS inh: inactive; AF4-AF9 inh: 42.9; S100A4 MyoIIA: inactive

Results for O=C(O)c1cc([N+](=O)[O-])ccc1Nc1ccccc1 ?
RAD52 inh: inactive; GSIS activator: inactive; ERAP1 HTS inh: inactive; AF4-AF9 inh: 28.4; S100A4 MyoIIA: inactive

How did CC(C)(C)C1CCC(OC(=O)C[N+]2(C)CCCCC2)CC1 (stereo not given) do in these assays?
RAD52 inh: inactive; GSIS activator: inactive; ERAP1 HTS inh: inactive; AF4-AF9 inh: inactive; S100A4 MyoIIA: inactive

What do the screens show for `N=c1c(C(=O)NC2CCCCC2)cc2c(=O)n3ccccc3nc2n1CC1CCCO1` (stereo not given)?
RAD52 inh: inactive; GSIS activator: inactive; ERAP1 HTS inh: 103; AF4-AF9 inh: inactive; S100A4 MyoIIA: inactive

What do the screens show for `COc1cccc(CNC(=O)c2cc3c(c(-c4cccc(-c5cccc(C#N)c5)c4)n2)[C@H](CCO)N([S@@](=O)C(C)(C)C)C3)c1`?
RAD52 inh: 59; GSIS activator: inactive; ERAP1 HTS inh: inactive; AF4-AF9 inh: inactive; S100A4 MyoIIA: inactive

Results for Cc1cccc(C)c1Nc1c(-c2ccccn2)nc2ccccn12 ?
RAD52 inh: inactive; GSIS activator: inactive; ERAP1 HTS inh: inactive; S100A4 MyoIIA: inactive

How did COc1cccc(S(=O)(=O)N(C)C[C@@H]2Oc3ncccc3C(=O)N([C@H](C)CO)C[C@@H]2C)c1 do in these assays?
RAD52 inh: inactive; GSIS activator: inactive; ERAP1 HTS inh: 46.3; AF4-AF9 inh: inactive; S100A4 MyoIIA: inactive

What do the screens show for `c1ccc2c(C[C@@H]3CNCCN3CCCCC3CCCCC3)cccc2c1`?
RAD52 inh: inactive; ERAP1 HTS inh: inactive; AF4-AF9 inh: inactive; S100A4 MyoIIA: inactive
